# Screening results (PubChem BioAssay)
# The list is not random: actives were taken first. Their share in the collection is about 0.79%.
# hIAP block – blocks human intestinal alkaline phosphatase. P09923. purified IAP, CDP-Star luminescence, 30 min. inhibition, % at 10 µM. hit rate 0.12% among 330,000;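 active = inhibition reaching a set limit with compound at 10 µM in the primary screen, cut at about 35% in these data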;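 note: plate controls were DMSO wells with enzyme for no effect and no-enzyme buffer wells for full effect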
# Target sequence (P09923 whole entry, looked up): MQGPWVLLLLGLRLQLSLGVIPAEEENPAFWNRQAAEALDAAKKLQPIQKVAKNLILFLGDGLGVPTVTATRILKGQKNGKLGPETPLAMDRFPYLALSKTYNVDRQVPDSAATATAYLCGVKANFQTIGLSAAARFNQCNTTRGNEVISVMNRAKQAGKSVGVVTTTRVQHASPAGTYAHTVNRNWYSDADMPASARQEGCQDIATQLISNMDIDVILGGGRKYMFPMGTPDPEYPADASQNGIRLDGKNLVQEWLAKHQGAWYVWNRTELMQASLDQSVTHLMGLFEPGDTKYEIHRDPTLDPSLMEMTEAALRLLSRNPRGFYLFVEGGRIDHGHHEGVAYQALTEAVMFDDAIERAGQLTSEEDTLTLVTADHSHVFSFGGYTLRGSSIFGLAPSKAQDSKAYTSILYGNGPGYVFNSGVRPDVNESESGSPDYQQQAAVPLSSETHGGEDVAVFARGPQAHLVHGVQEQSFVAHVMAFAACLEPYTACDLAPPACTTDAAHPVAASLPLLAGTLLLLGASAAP
# bIAP inh – blocks bovine intestinal alkaline phosphatase activity; 190,000 tested, under 10 active; purified bovine IAP, CDP-star luminescence, 30 min; inhibition, % at 20 µM; AID 1019;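 active = over 50% inhibition of intestinal alkaline phosphatase at 20 µM in the single-dose screen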
#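 Assay system: bovine IAP enzyme; medium: DEA buffer 100 mM, pH 9.8, with MgCl2 1.0 mM, ZnCl2 0.02 mM; doses: 20 µM single dose; incubation: enzyme reaction for 30 min at room temperature; detection: CDP-star luminescence signal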
# mIAP act – mouse IAP activation | hit rate 0.24% among 330,000 | activation factor at 10 µM | AID 2805 | muIAP, CDP-Star luminescence, 30 min; active compounds read high; 1 = vehicle-only enzyme signal, 0 = enzyme-free wells;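 active = activation factor of at least 2 at 20 µM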
#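 Assay system: mouse IAP enzyme; Reagent: CDP-Star chemiluminescent phosphatase substrate; Compound: DMSO-dissolved test compounds; Incubation: 30 min, room temperature; Technique: luminescence from enzymatic CDP-Star hydrolysis; Controls: DMSO-only wells and no-enzyme negative control.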
# mIAP inh – blocks mouse intestinal alkaline phosphatase. inhibition, % at 10 µM. AID 2806. hit rate 0.2% among 330,000. purified mouse IAP, CDP-Star luminescence, 30 min;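 active = inhibition of at least 40% at 10 µM in the primary screen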;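 note: plate controls were DMSO with enzyme for no effect and no enzyme wells for full effect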
# bIAP act – increases bovine intestinal alkaline phosphatase activity. activation factor at 20 µM. purified bovine IAP, CDP-star luminescence, 30 min; active compounds read high; fold of DMSO-control signal, blank-subtracted. hit rate 0.17% among 200,000;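 active = activation factor of 2 or more at 20 µM, a signal rise over negative controls twice the positive control's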
# hIAP activ – increases human intestinal alkaline phosphatase activity; P09923; purified human IAP, CDP-Star luminescence, 30 min; active compounds read high; 1 = vehicle-only enzyme, 0 = enzyme-free background; activation factor at 10 µM; hit rate 0.16% among 330,000; AID 2524;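 active = activation factor of the enzyme at least 2-fold when tested at 20 µM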
# hIAP act conf – human IAP activation confirmation | shares compounds with hIAP activ | purified IAP, CDP-Star luminescence, 30 min; active compounds read low | activation (%Activity, negative = activation), % at 8.3 µM | hit rate 10% among 880 | AID 434926;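 active = at least twofold enzyme activation in any of six single-dose repeats, which the averaged readout prints as negative percent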
# * hit, by the source's call; i = inactive; x = no result shown.
SMILES,hIAP block,bIAP inh,mIAP act,mIAP inh,bIAP act,hIAP activ,hIAP act conf
CCCn1c(SCCc2ccccc2)nc2c1c(=O)[nH]c(=O)n2C,17.1,7.9,0.984,1.6,0.9,0.829,x
CN1C(=O)C(=O)/C(=C(/O)c2ccccc2)C1c1ccc(Br)cc1 (stereo unspecified),3.8,x,1.08,-8.1,x,0.962,x
COc1cc(CNC(=O)C2CCC(=O)N(C3CCCCCC3)C2)cc(OC)c1 (stereo unspecified),-57.4,x,0.977,2.3,x,1.57,x
Cc1ccc(-c2cc(C(=O)N/N=C/c3ccccc3O)n[nH]2)o1,-214.1,x,0.844,15.6,x,3.14*,39.3
NS(=O)(=O)c1ccc(N2N=C(c3ccccc3)CC2c2ccccc2Br)cc1 (stereo unspecified),x,x,1.75,-75.5,x,x,x
CC1CCCN(S(=O)(=O)c2ccc3c(c2)CCN3C(=O)C2CCC2)C1 (stereo unspecified),i,0.1,0.973,2.7,1,50.3*,0.1
O=C(NNC(=S)NC(=O)c1ccc(F)cc1)c1ccncc1,-112.1,x,0.767,23.3,x,2.12*,-55.6
Fc1ccc(CNC(=S)NCc2ccccc2)cc1,-10.6,x,1.26,-25.9,x,1.11,x
C/C(=N/NC(=O)c1ccc(Cn2cccn2)o1)c1cccc(NC(=O)c2ccncc2)c1,46.0*,x,1.05,-4.9,x,0.54,-100.7*
COC(=O)/C=C1\S/C(=N/NC(=O)c2ccccc2)NC1=O,-29.8,-24.3,0.845,15.5,1.2,1.3,x
Cc1c(N2C(=O)/C(=C\c3ccccc3O)SC2=S)c(=O)n(-c2ccccc2)n1C,13.2,x,0.856,14.4,x,0.868,x
Cc1cccc(NC(=O)c2cc(-c3cc(Cl)ccc3O)n[nH]2)c1,-103.3,x,1.18,-17.9,x,2.03*,-4.1
O=C(c1ccccc1)N1CCN(C(=O)c2ccc3c(c2)OCCO3)CC1,-28.0,4.2,1.26,-26.4,1,1.28,x
Cc1c(Cl)cccc1NC(=O)NC1CCCCC1,8.6,39.0,1.14,-13.5,0.6,0.914,x
COc1ccc(S(=O)(=O)NNC(=O)c2cc3ccccc3o2)cc1,-18.0,-3.8,1.01,-1.2,1,1.18,x
COc1ccc(CC2CC(=O)N(c3ccc(C)cc3)C2=O)cc1 (stereo unspecified),-106.2,x,1.02,-1.9,x,2.06*,23.2
Cn1nc(C(=O)NNC(=O)CCOc2ccc(C(C)(C)C)cc2)c2ccccc2c1=O,-114.5,x,0.965,3.5,x,2.15*,-18.9
Cc1nc2c3ccccc3nc(NNC(=O)CCC(=O)NCCN3CCN(c4ccccc4)CC3)n2n1,-130.0,x,0.899,10.1,x,2.3*,-97.4*
O=C(CCN1C(=O)/C(=C/c2ccccc2)SC1=S)NC1CCS(=O)(=O)C1 (stereo unspecified),-30.9,x,0.951,4.9,x,1.31,x
O=C(COC(=O)c1ccc(Cl)nc1)Nc1ccccc1OC(F)F,-12.8,-5.8,1.15,-14.8,1.1,1.13,x
CCOC(=O)CC1C(=O)NCCN1S(=O)(=O)c1cccc(C(F)(F)F)c1 (stereo unspecified),-37.6,x,1.16,-16.3,x,1.38,x
COc1ccc(NC(=O)COc2coc(CN3CCN(c4ccccc4)CC3)cc2=O)cc1,-10.3,x,0.946,5.4,x,1.1,x
N#C/C(=C\c1ccc(N2CCCC2)c([N+](=O)[O-])c1)c1nc2ccccc2[nH]1,35.1*,20.7,0.88,12.0,0.8,0.649,-1.2
Cc1noc(C)c1NC(=O)N(C)C[C@H]1Oc2ccc(NC(=O)NC(C)C)cc2C(=O)N([C@H](C)CO)C[C@H]1C,2.2,x,1.22,-21.6,x,0.978,x
CCCn1c(N/N=C(C)\C=C\c2ccccc2)nc2c1c(=O)[nH]c(=O)n2C,-125.4,-100.9,1.14,-14.4,2*,2.25*,-28.0
S=c1[nH]nc(-c2cc(-c3ccccc3)n[nH]2)n1/N=C/c1ccc(Cl)cc1,-102.9,x,0.995,0.5,x,2.03*,3.5
CCc1nc(SCC(=O)Nc2ccc(N(C)C)cc2)c2ccccc2n1,-8.3,x,0.949,5.1,x,1.08,x
CC1=NN(c2ccccc2)C(=O)/C1=C\C=C1\N(C)c2ccccc2C1(C)C,40.4*,-0.2,0.597,40.3*,1,0.596,-24.2
CC(C)=CCC/C(C)=C/CNC(=O)C[C@H]1C[C@H](C(=O)N2CCCCC2)[C@@]2(C)c3[nH]c4ccc(Cl)cc4c3CCN2C1=O,x,x,1.11,-10.7,x,x,x
Cc1ccc(S(=O)(=O)N2CCN(Cc3ccccc3)CC2)s1,-17.1,x,1.08,-8.0,x,1.17,x
